The source of these data is ChEMBL document CHEMBL4196009, “Novel vitexin-inspired scaffold against leukemia” (Eur J Med Chem, 2018).

The structures appear in SMILES notation.

The species entered for assay [1] is Homo sapiens. Briefly: Inhibition of RNA polymerase 2 C-terminal domain phosphorylation at Ser2 residue in human KOPN8 cells at 30 uM after 3 hrs by Western blot analysis relative to control. The format is cell-based. The procedure, abridged: (§1)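 KOPN-8 cells were exposed to compound for 3 h and 24 h, with or without N-acetylcysteine added to a parallel set as antioxidant. Lysates were analysed by Western blot for cleaved PARP, Mcl-1, Ser-2-phosphorylated RNAPII CTD, cMyc, total Rb and pRb. Signals were compared against controls for dose-dependent change.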

Assay [2] has as its system KOPN-8. Kind of assay: Effect on c-Myc expression in human KOPN8 cells after 3 to 24 hrs by Western blot analysis. It counts as functional, cell-based. The procedure, abridged:
(§2)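 KOPN-8 cells were treated at 10–100 µM final, with or without N-acetylcysteine co-addition, for 3 h and 24 h. Lysates were analysed by Western blot for PARP cleavage, Mcl-1, phospho-Ser2 RNAPII CTD, c-Myc, total Rb and pRb. Levels are relative to the vehicle control.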
In general terms: Immunoblotting shows a protein as a band on a membrane.

The subject of assay [3] is KOPN-8. Kind of assay: Induction of apoptosis in human KOPN8 cells assessed as effect on Mcl-1 level at 100 uM after 24 hrs by Western blot analysis relative to control. It counts as functional. The procedure, abridged:
as §2

Assay [4] concerns KOPN-8. Kind of assay: Induction of apoptosis in human KOPN8 cells assessed as effect on Mcl-1 level at 100 uM pre-treated with NAC for 1 hr and measured after 24 hrs by Western blot analysis relative to control. The format is functional. The procedure, abridged: as §1
For assay [5], the system named is MDA-MB-231. Briefly: Cell cycle arrest in human MDA-MB-231 cells assessed as accumulation at G0/G1 phase at 20 uM after 24 hrs by propidium iodide staining-based flow cytometry (reference value: 70.47%). The format is functional. (In flow cytometry, cells or beads pass a laser one at a time.)
The species entered for assay [6] is Homo sapiens. Briefly: Inhibition of RNA polymerase 2 C-terminal domain phosphorylation at Ser2 residue in human KOPN8 cells at 100 uM after 24 hrs by Western blot analysis relative to control. It counts as cell-based. The procedure, abridged: as §1
Assay [7] has as its system KOPN-8. Kind of assay: Induction of apoptosis in human KOPN8 cells assessed as effect on Mcl-1 level at 10 uM pre-treated with NAC for 1 hr and measured after 24 hrs by Western blot analysis relative to control. The format is functional.
The test system of assay [8] is SUP-B15. Kind of assay: Induction of apoptosis in human SUP-B15 cells assessed as late apoptotic cells at 10 uM after 24 hrs by Annexin V-FITC/propidium iodide staining-based flow cytometry (reference value: 2.2%). The format is functional.
The subject of assay [9] is KOPN-8. Briefly: Effect on c-Myc expression in human KOPN8 cells at 10 uM after 3 hrs by Western blot analysis relative to control. It counts as functional. The procedure, abridged:
as §2

Assay [10] deals with T1, Retinoblastoma-associated protein (Homo sapiens) (UniProt P06400).
T1 sequence (whole entry): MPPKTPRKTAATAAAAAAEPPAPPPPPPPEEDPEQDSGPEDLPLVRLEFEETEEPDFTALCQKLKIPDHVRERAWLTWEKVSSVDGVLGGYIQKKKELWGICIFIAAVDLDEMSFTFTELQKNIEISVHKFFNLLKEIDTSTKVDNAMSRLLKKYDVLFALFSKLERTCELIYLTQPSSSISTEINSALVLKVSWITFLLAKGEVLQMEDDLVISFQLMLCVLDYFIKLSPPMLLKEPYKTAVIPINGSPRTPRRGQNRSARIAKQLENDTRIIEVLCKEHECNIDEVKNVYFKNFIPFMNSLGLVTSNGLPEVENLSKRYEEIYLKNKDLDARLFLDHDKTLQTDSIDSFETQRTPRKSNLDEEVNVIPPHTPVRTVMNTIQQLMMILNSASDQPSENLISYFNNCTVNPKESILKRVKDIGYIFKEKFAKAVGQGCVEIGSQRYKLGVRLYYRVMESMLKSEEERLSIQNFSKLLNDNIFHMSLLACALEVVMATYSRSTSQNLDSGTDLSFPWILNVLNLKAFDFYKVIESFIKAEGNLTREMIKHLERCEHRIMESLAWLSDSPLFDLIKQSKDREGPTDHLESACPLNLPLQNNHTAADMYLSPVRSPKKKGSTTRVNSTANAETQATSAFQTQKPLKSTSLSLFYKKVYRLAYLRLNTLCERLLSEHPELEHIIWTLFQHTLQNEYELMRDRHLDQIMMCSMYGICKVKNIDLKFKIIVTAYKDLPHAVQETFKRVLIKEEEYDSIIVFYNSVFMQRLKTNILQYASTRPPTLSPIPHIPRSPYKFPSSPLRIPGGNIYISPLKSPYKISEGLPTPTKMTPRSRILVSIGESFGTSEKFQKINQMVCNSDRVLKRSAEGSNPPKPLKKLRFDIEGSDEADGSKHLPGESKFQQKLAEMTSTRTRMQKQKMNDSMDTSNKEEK
Kind of assay: Inhibition of Rb phosphorylation in human KOPN8 cells assessed as ratio of phosphorylated Rb to total Rb levels at 100 uM after 24 hrs by Western blot analysis relative to control. It counts as cell-based. The procedure, abridged:
(§3)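 KOPN-8 pre-B ALL cells were treated for 3 h and 24 h, with or without N-acetyl cysteine added to a parallel set of cells as an antioxidant/ROS quencher. Lysates were analysed by Western blot for phosphorylated Rb and total Rb. The same blots also probed PARP cleavage, Mcl-1, Ser-2-phosphorylated RNAPII CTD and cMyc.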

Assay [11] concerns the target T1, Retinoblastoma-associated protein (Homo sapiens). Briefly: Inhibition of Rb phosphorylation in human KOPN8 cells assessed as ratio of phosphorylated Rb to total Rb levels at 100 uM pre-treated with NAC for 1 hr and measured after 3 hrs by Western blot analysis relative to control. It counts as cell-based. The procedure, abridged:
as §3

The target is the same in assay [12]. Briefly: Inhibition of Rb phosphorylation in human KOPN8 cells assessed as ratio of phosphorylated Rb to total Rb levels at 30 uM after 3 hrs by Western blot analysis relative to control. It counts as cell-based. The procedure, abridged: as §3
Assay [13] deals with KOPN-8. Kind of assay: Cell cycle arrest in human KOPN8 cells assessed as accumulation at G2/M phase at 10 uM after 24 hrs by propidium iodide staining-based flow cytometry (reference value: 9.67%). The format is functional. The procedure, abridged: (§4)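 KOPN-8 cells treated 24 h alongside a DMSO vehicle and a staurosporine (2.0 µM) positive control. Apoptosis was scored by FITC Annexin V / propidium iodide flow cytometry with quadrant gating (early, late apoptotic). DNA content was measured by PI staining to give the percentage of cells in G0/G1, S and G2/M. Groups were compared by t-test; error bars are SD.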

For assay [14], the system named is KOPN-8. Briefly: Cell cycle arrest in human KOPN8 cells assessed as accumulation at G2/M phase at 5 uM after 24 hrs by propidium iodide staining-based flow cytometry (reference value: 9.67%). It counts as functional. The procedure, abridged: as §4
Assay [15] concerns KOPN-8. Briefly: Effect on c-Myc expression in human KOPN8 cells at 0.5 uM after 24 hrs by Western blot analysis relative to control. The format is functional.
The species named for assay [16] is Homo sapiens. Kind of assay: Inhibition of RNA polymerase 2 C-terminal domain phosphorylation at Ser2 residue in human KOPN8 cells at 0.5 uM after 3 hrs by Western blot analysis relative to control. The format is cell-based. The procedure, abridged: as §1
In assay [17] the test system is KOPN-8. Kind of assay: Effect on c-Myc expression in human KOPN8 cells at 0.5 uM after 3 hrs by Western blot analysis relative to control. The format is functional.
The subject of assay [18] is KOPN-8. Kind of assay: Cell cycle arrest in human KOPN8 cells assessed as accumulation at G0/G1 phase at 5 uM after 24 hrs by propidium iodide staining-based flow cytometry (reference value: 24.77%). It counts as functional. The procedure, abridged: as §4
In assay [19] the test system is SUP-B15. Kind of assay: Induction of apoptosis in human SUP-B15 cells assessed as late apoptotic cells at 5 uM after 24 hrs by Annexin V-FITC/propidium iodide staining-based flow cytometry (reference value: 2.2%). It counts as functional.

Consider `COc1ccc(-c2c(I)c(=O)c3c(OC)cc(OC)cc3n2S(=O)(=O)c2ccc(OC)cc2)cc1`, for which the fold change (FC) in assay [1] came to 1; in assay [3] it was 0.1; in assay [4], 0.2; in assay [6], 0.2; in assay [7] it was 0.8; in assay [9], 0.9. Also, the fold change (FC) in assay [10] worked out at 1; in assay [11], 1.1; in assay [12], 1. The Activity entry in assay [2] is “Dose-dependent effect”; in assay [5], 66.22%; in [8], 7%; in assay [13], 27.12%.
As for `CN(C)C(=O)c1cc2cnc(Nc3ccc(N4CCNCC4)cn3)nc2n1C1CCCC1` [RIBOCICLIB], the Activity in assay [14] worked out at 28.79%; in assay [18], 45.66%; in assay [19] it was 22.5%. Besides, the entries for the “fold change (FC)” value in assay [15], in assay [16] and in assay [17] were 1.2, 0.8 and 1, respectively.
